“And” between values parts separate entries of the source, which are not always exact repeats. Equal values may be shown once.

Assay [1] has as its target T1, hKOR (Homo sapiens, UniProt P41145). Briefly: G protein BRET functional assay at hKOR. The class given is cell-based. The following applies: for IC50: read-out: IC50 ± SEM (antagonist activity), inhibition of a reference agonist (U-50,488); for agonist activity: concentrations up to 100 µM. The essentials:
(§1)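 HEK cells expressing the human receptor, co-transfected with Gα fused to an RLuc8 donor and Gγ fused to an mVenus acceptor. Receptor activation separates the G protein subunits, so the BRET signal falls. Agonist mode gives EC50 and Emax. Antagonist mode gives IC50 for inhibition of a reference agonist, and pA2 from Schild analysis. Values are mean ± SEM, n ≥ 3.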

Assay [2] concerns the target human mu-opioid receptor (hMOR) (Homo sapiens, UniProt P35372). Briefly: G protein BRET functional assay at hMOR. The class given is cell-based. As to conditions: for maximal efficacy (Emax) relative to DAMGO: G protein BRET, agonist mode; for EC50: read-out: EC50 ± SEM (agonist activity), G protein BRET, HEK cells, mean ± SEM, n ≥ 3. Background: In BRET a luciferase serves as donor, and the signal depends on an acceptor being close.

Assay [3] addresses T2, hDOR (Homo sapiens, UniProt P41143). Briefly: Radioligand binding at hDOR. As to conditions: read-out: Ki ± SEM, n ≥ 3.
For assay [4], the target named is T3, hMOR (Homo sapiens, UniProt P35372). As to the kind of experiment: β-arrestin recruitment BRET assay at hMOR. The class given is cell-based. As to conditions: β-arrestin-2 BRET, in the presence of GRK2. In general terms: Activated receptors often draw arrestin, which recruitment assays turn into a signal.
T3 sequence (P35372 whole entry): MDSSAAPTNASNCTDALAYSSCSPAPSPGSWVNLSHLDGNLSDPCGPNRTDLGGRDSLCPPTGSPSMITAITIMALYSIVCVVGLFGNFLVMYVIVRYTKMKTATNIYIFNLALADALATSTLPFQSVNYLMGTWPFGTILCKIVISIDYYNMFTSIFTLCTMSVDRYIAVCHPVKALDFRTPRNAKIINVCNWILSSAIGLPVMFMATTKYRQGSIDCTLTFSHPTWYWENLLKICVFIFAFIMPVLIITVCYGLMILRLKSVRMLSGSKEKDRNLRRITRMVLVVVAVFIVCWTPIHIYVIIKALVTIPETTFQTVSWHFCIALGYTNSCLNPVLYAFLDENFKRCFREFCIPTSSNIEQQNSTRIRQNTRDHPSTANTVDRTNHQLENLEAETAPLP
A further assay has as its target mouse MOR (mMOR) (Mus musculus, UniProt P42866). Briefly: G protein BRET functional assay at mouse MOR. The assay is classed as cell-based.
Assay [5] addresses T2, hDOR. Briefly: G protein BRET functional assay at hDOR. The class given is cell-based. As to conditions: for IC50: read-out: IC50 ± SEM (antagonist activity), inhibition of a reference agonist; for agonist activity: concentrations up to 100 µM. The essentials: as §1
Assay [6] deals with T3, hMOR. Briefly: Radioligand binding at hMOR. The following applies: read-out: Ki ± SEM, n ≥ 3.
In the next assay the test system is rodent opioid receptors. Briefly: G protein BRET functional assays using rodent opioid receptors. The class given is cell-based. The following applies: rodent receptors (mouse or rat).
Assay [7] concerns the target T1, hKOR. As to the kind of experiment: Radioligand binding at hKOR. The following applies: read-out: Ki ± SEM, n ≥ 3.

T2 sequence (P41143 whole entry): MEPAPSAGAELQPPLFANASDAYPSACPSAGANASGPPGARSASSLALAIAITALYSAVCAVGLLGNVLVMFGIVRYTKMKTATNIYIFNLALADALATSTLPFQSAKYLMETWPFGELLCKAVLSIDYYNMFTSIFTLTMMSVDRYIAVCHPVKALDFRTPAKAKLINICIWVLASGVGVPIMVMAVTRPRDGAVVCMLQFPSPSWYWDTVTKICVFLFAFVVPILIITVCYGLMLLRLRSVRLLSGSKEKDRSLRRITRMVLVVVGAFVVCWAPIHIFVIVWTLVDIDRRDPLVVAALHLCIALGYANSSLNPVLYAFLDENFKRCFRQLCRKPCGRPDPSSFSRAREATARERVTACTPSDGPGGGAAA
T1 sequence (P41145 whole entry, the tested form may be a part): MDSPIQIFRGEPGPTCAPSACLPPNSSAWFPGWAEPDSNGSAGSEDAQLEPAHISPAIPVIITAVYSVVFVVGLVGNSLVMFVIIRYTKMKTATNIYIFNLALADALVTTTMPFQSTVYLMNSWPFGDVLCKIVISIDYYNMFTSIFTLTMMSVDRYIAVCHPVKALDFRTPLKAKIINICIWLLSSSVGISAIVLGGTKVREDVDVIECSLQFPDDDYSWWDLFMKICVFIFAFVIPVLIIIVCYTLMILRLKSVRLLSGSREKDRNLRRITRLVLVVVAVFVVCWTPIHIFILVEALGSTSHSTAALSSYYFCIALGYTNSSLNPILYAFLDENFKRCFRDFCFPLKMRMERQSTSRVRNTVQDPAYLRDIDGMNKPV
Chain of human mu-opioid receptor (hMOR) (P35372 whole entry): as the sequence (P35372 whole entry) above
Chain of mouse MOR (mMOR) (P42866 whole entry): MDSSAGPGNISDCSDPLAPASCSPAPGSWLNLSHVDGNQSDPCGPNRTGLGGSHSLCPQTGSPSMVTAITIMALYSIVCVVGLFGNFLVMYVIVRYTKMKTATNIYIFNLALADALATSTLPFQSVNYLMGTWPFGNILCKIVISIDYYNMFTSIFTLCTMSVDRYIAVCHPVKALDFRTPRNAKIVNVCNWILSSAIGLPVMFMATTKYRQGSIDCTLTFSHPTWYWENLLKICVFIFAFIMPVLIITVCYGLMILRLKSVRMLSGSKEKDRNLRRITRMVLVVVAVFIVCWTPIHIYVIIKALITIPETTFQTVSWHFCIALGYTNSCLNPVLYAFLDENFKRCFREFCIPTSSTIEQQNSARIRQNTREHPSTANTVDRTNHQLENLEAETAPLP

As a reminder, the Emax is the size of the effect at its maximum, as opposed to the concentration needed. In the case of `CCC1CN2CCc3c([nH]c4cccc(OC)c34)C2CC1C(=COC)C(=O)OC` (single isomer, unassigned; (+)) [(+)-mitragynine], at hKOR [1] (G protein BRET, agonist mode), the Emax was determined as 31%.
As usually defined, the EC50 is the concentration that produces a half-maximal response. Take `CC[C@@H]1CN2CCc3c([nH]c4cccc(O)c34)[C@@H]2C[C@@H]1/C(=C\OC)C(=O)OC` [Compound 1]: in [2], the “maximal efficacy (Emax) relative to DAMGO” value was 29% and the EC50 came to 0.681 ± 0.379 µM.
On the same counts, the results for `CO/C=C(/C(=O)OC)[C@@H]1CCN2CCc3c([nH]c4cccc(OC)c34)[C@@H]2C1` [Compound 3, desethylmitragynine] are 59% and 12 ± 7.6 µM.
In general, Ki refers to the equilibrium dissociation constant of an inhibitor or competing ligand from its target. For orientation: IC50 means the concentration at which inhibition is half-maximal. On to `CC[C@@H]1CN2CC[C@@]3(O)C(=Nc4cccc(OC)c43)[C@@H]2C[C@@H]1/C(=C\OC)C(=O)OC` [Compound 7-OH, 7-hydroxymitragynine], for which the Ki on hDOR [3] worked out at 0.219 ± 0.041 µM. The β-arrestin recruitment entry on hMOR [4] is reported as “no measurable β-arrestin binding”. Moreover, the “pA2 (Schild analysis)” value on hKOR [1] (competitive antagonism) is 490 ± 131 nM. Moreover, the “pA2 determined from Schild analysis” value at hKOR [1] (competitive antagonism) is reported as 0.49 µM. Moreover, the IC50 at hKOR [1] is 7.9 µM; on hDOR [5], above 10 µM. For the same compound, the “agonist activity at mMOR” value on mouse MOR (mMOR) is on record as “retains its agonist activity”.
With `C=C[C@H]1CN2CCc3c([nH]c4cccc(OC)c34)[C@@H]2C[C@@H]1/C(=C\OC)C(=O)OC` [paynantheine], the figures for the Ki at hDOR [3] and on hMOR [6] were above 10 µM and 0.41 ± 0.152 µM, respectively. The agonist activity entry (at hKOR [1]; at hDOR [5]; in assay [2] (concentrations up to 100 µM)) was “no measurable agonist activity” throughout. The IC50 in assay [2] (read-out: IC50 ± SEM (antagonist activity), inhibition of a reference agonist, n ≥ 3) was 2.2 µM. Moreover, the “agonist or antagonist activity at rodent opioid receptors” value (“agonist or antagonist activity” below) in the assay on rodent opioid receptors is given as “no notable agonist or antagonist activity”.
On to `CC[C@@H]1CN2CCc3c([nH]c4cccc(OC)c34)[C@H]2C[C@@H]1/C(=C\OC)C(=O)OC` [speciociliatine], for which, at hDOR [3], the Ki was above 10 µM. Moreover, on hKOR [1], the agonist activity result is recorded as “no measurable agonist activity” and the IC50 was above 10 µM. On hDOR [5], the agonist activity entry is “no measurable agonist activity” and the IC50 is above 10 µM. In the assay with rodent opioid receptors, the “agonist or antagonist activity” value was “no notable agonist or antagonist activity”.
For the compound `CC[C@H]1CN2CCc3c([nH]c4cccc(OC)c34)[C@@H]2C[C@@H]1/C(=C\OC)C(=O)OC` [speciogynine], the Ki at hDOR [3] was above 10 µM. In addition, at hKOR [1], the agonist activity entry is given as “no measurable agonist activity” and the IC50 was above 10 µM. At hDOR [5], the agonist activity result is listed as “no measurable agonist activity” and the IC50 is above 10 µM. Moreover, the “agonist or antagonist activity” value with rodent opioid receptors is “no notable agonist or antagonist activity”.
On to mitragynine, for which the Ki at hKOR [7] was 0.772 ± 0.207 µM; on hDOR [3] it was above 10 µM. Moreover, on hKOR [1] (competitive antagonism), the “pA2 determined from Schild analysis” value was 1.4 ± 0.40 µM and 1.4 µM. The IC50 at hKOR [1] was 8.5 µM; at hDOR [5], above 10 µM. On hDOR [5], the “antagonist activity at hDOR” value is given as “very low potency”. In addition, the “agonist or antagonist activity” value in the assay with rodent opioid receptors was “no agonist activity”.
